Laboratory results taken from publication PMC5147544 (Science signaling, 2016).

How the values were obtained:
Neuro2A cells = Neuro2A cells (Mus musculus, UniProt P30731); experiment: Neurite outgrowth assay; format: cell-based; settings: 1 μM peptide, 16 to 20 hours at 37°C, protease inhibitor cocktail; Fig. 3A
Procedure, shortened: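 Neuro2A cells were plated on poly-L-lysine, 20,000 per well, in 10% FBS medium. Next day, in serum-free medium, cells got 1 μM peptide or vehicle with protease inhibitors for 16–20 h at 37°C. Sequential 40× images covered ~300–500 cells, with repeats on different days. Blinded scoring: a cell counted positive if its neurite was longer than twice the cell diameter.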

[1] = intracerebroventricular administration; cited from earlier work
[2] = target: endogenous mouse GPR83 in brain (hypothalamus, hippocampus, PVN) (mouse (endogenous in hypothalamus, hippocampus)) (UniProt P30731); experiment: radioligand binding
endogenous mouse GPR83 in brain (hypothalamus, hippocampus, PVN) (mouse (endogenous in hypothalamus, hippocampus)), sequence (P30731 18-423): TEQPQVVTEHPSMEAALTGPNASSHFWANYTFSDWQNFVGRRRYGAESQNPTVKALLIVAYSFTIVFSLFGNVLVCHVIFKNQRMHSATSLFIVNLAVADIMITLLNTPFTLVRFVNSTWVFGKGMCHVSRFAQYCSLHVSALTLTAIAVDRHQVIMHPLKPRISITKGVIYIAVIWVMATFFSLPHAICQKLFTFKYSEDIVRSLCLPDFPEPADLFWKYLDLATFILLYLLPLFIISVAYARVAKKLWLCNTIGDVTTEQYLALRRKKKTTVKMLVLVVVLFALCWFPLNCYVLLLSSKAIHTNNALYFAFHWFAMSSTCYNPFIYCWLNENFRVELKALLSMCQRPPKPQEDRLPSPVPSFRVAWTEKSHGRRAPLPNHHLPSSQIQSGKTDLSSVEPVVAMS

[3] = target: mouse hypothalamic membranes (Mus musculus, UniProt P30731); experiment: Displacement of [125I]Tyr-rPEN binding in mouse hypothalamic membranes; settings: [125I]Tyr-rPEN 3 nM, membranes 30 μg, peptide 0 to 10 μM; Fig. 1C
mouse hypothalamic membranes, sequence (P30731 18-423): as above

hGPR83 [4] = target: T1, hGPR83 (Homo sapiens, UniProt Q9NYM4); experiment: Displacement of [125I]Tyr-rPEN binding to CHO hGPR83 cell membranes; settings: Fig. 4D
T1 sequence (Q9NYM4 17-423): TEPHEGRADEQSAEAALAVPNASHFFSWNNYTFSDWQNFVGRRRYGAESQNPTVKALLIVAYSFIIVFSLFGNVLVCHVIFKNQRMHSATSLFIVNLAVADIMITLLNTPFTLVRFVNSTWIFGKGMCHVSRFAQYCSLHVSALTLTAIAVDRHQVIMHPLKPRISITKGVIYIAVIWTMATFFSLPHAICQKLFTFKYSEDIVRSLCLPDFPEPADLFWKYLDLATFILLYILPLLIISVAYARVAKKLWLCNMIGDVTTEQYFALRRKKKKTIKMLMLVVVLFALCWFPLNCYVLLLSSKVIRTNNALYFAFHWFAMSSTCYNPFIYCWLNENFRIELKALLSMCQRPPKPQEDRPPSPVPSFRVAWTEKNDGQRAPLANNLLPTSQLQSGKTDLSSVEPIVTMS
Procedure, shortened: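 Membranes were prepared from CHO cells expressing untagged hGPR83 by homogenising in ice-cold 20 mM tris-Cl, 250 mM sucrose, 2 mM EGTA, 1 mM MgCl₂ (pH 7.4), then spinning at 27,000g. Membranes (50 μg) were incubated 1 h at 37°C in 50 mM tris-Cl (pH 7.4) plus protease inhibitors with 3 nM [¹²⁵I]Tyr-rPEN and competitor peptide (0 to 10 μM). Samples were filtered on GF/B, washed three times with ice-cold buffer and counted by scintillation.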

[5] = [35S]GTPγS binding in membranes from control CHO cells; format: biochemical, Chinese hamster; settings: membranes 20 μg, CHO alone; Fig. 4E
Procedure, shortened: (§1)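 Membranes (20 μg) were incubated 1 h at 30°C with peptide (0 to 1 μM final), 2 mM GDP and 0.5 nM [³⁵S]GTPγS. Buffer was 50 mM Hepes, 5 mM MgCl₂, 100 mM NaCl, 1 mM EDTA (pH 7.4) with protease inhibitors. Nonspecific binding was taken with 10 μM cold GTPγS, and basal as GDP without ligand. Samples were filtered on GF/B, washed three times with ice-cold 50 mM tris-Cl and counted by scintillation.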

hGPR83 [6] = target: T1, hGPR83; experiment: [35S]GTPγS binding in membranes from CHO hGPR83 cells; format: biochemical; settings: membranes 20 μg; Fig. 4E
Procedure, shortened: as §1

Neuro2A cells, sequence (P30731 18-423): as the sequence (P30731 18-423) above

In the case of “rSAAS: rat SAAS, proSAAS-derived peptide (ARPVKEPRSLSAASAPLAETSTPLRL; Big SAAS; UniProt Q9QXU9 34-59, looked up)”, the number of neurites (Neuro2A cells) is reported as “significantly increased”.
For “PEN: proSAAS-derived peptide PEN, species form not stated at this place (AADHDVGSELPPEGVLGALLRV; PEN; UniProt Q9UHG2 221-242, looked up)”, the “effect on food intake” value [1] is given as “did not elicit a significant effect”.
“N-terminally tyrosinated, radioiodinated rat PEN (peptide)” showed a Kd [2] of 8 nM.
With “mbigLEN: mouse bigLEN, proSAAS-derived neuropeptide that activates GPR171 (LENPSPQAPARRLLPP; Big LEN; UniProt Q9QXV0 243-258, looked up)” the number of neurites (Neuro2A cells) was “significantly increased”.
For “bigLEN: proSAAS-derived peptide bigLEN, species form not stated at this place (LETPAPQVPARRLLPP; Big LEN; UniProt Q9UHG2 245-260, looked up)”, the “effect on food intake” value [1] is given as “did not elicit a significant effect”.
In the case of LENPSPQAPA [rlittleLEN], the “competition for [125I]Tyr-rPEN binding” value [3] is reported as “did not compete for binding”.
In the case of neuropeptide Y [NPY], the “displacement of [125I]Tyr-rPEN” value (hGPR83 [4]; 10 μM NPY, not significant (one-way ANOVA, P = 0.37)) is reported as ~ 20%, the “displacement of [125I]Tyr-rPEN” value (hGPR83 [4]; NPY at concentrations below 1 μM, [125I]Tyr-rPEN 3 nM, membranes 50 μg) is reported as “did not displace” and the GTPγS binding [5] is reported as “small increase”. For the same substance, the GTPγS binding (hGPR83 [6]) was “small increase”.
